Assay results: ChEMBL document CHEMBL1157506, “Synthesis and pharmacological characterization of chiral pyrrolidinylfuran derivatives: the discovery of new functionally selective muscarinic agonists” (J Med Chem, 2008)

How the values were obtained:
Cavia porcellus [1] = species: Cavia porcellus; experiment: Intrinsic activity at muscarinic M1/M4 receptor in guinea pig lung assessed as effect on tissue contraction relative to control
[2] = Agonist activity at muscarinic M1/M4 receptor in guinea pig lung assessed as effect on tissue contraction; assay type: functional, Cavia porcellus
[3] = molecular target: T1, Muscarinic acetylcholine receptor M1 (Homo sapiens, UniProt P11229); experiment: Displacement of [3H]NMS from human muscarinic M1 receptor expressed in CHO cells by liquid scintillation counter; assay type: cell-based
T1 sequence (P11229 whole entry): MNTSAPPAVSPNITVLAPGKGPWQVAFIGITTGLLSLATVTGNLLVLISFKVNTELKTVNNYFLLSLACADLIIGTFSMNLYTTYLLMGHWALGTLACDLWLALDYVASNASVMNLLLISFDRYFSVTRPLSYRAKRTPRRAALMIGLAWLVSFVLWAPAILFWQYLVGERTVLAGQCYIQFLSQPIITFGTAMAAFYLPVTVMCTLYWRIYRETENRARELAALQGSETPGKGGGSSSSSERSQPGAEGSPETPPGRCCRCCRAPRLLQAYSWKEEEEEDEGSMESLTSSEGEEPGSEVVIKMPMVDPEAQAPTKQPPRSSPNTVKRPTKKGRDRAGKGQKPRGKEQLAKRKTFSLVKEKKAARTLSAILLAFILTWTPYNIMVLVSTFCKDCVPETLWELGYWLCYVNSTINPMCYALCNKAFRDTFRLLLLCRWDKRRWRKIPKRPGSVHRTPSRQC

[4] = molecular target: T2, Muscarinic acetylcholine receptor M2 (Homo sapiens, UniProt P08172); experiment: Displacement of [3H]NMS from human muscarinic M2 receptor expressed in CHO cells by liquid scintillation counter; assay type: cell-based
T2 sequence (P08172 whole entry): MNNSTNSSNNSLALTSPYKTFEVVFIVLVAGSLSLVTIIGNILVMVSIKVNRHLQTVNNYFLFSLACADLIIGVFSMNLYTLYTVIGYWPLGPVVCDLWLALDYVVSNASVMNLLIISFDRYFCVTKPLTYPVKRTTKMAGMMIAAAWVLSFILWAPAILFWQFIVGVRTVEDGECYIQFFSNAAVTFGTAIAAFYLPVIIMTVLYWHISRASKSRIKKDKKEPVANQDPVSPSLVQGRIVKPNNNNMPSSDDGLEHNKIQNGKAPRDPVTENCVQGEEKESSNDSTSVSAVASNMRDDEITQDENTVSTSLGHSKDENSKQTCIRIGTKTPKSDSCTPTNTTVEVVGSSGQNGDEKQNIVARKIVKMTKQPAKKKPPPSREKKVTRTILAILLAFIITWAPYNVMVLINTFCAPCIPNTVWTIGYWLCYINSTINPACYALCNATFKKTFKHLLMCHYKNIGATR
How it was run: (§1)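 Membrane protein was 70 µg/mL for hm2, 50 µg/mL for hm4 and 25 µg/mL for hm5. Incubation was 120 min at room temperature in 25 mM sodium phosphate with 5 mM MgCl2, pH 7.4. GF/C filtration and scintillation counting followed; duplicates.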

[5] = molecular target: Muscarinic acetylcholine receptor M3 (Homo sapiens, UniProt P20309); experiment: Displacement of [3H]NMS from human muscarinic M3 receptor expressed in CHO cells by liquid scintillation counter; assay type: cell-based
[6] = molecular target: T3, Muscarinic acetylcholine receptor M4 (Homo sapiens, UniProt P08173); experiment: Displacement of [3H]NMS from human muscarinic M4 receptor expressed in CHO cells by liquid scintillation counter; assay type: cell-based; how it was run: as §1
T3 sequence (P08173 whole entry): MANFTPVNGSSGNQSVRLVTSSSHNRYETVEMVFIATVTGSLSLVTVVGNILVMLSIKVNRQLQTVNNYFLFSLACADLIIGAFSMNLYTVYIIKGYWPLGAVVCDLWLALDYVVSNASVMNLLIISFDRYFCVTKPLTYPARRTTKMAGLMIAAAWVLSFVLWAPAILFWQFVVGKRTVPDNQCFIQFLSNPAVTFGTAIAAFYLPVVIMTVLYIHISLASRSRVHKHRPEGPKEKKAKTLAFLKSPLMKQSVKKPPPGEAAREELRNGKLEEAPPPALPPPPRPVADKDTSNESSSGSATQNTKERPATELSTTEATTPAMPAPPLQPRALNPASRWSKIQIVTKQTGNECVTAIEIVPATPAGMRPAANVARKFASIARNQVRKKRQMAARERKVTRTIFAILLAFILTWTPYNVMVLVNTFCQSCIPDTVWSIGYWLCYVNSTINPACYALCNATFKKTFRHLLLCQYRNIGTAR

[7] = molecular target: T4, Muscarinic acetylcholine receptor M5 (Homo sapiens, UniProt P08912); experiment: Displacement of [3H]NMS from human muscarinic M5 receptor expressed in CHO cells by liquid scintillation counter; assay type: cell-based; how it was run: as §1
T4 sequence (P08912 whole entry): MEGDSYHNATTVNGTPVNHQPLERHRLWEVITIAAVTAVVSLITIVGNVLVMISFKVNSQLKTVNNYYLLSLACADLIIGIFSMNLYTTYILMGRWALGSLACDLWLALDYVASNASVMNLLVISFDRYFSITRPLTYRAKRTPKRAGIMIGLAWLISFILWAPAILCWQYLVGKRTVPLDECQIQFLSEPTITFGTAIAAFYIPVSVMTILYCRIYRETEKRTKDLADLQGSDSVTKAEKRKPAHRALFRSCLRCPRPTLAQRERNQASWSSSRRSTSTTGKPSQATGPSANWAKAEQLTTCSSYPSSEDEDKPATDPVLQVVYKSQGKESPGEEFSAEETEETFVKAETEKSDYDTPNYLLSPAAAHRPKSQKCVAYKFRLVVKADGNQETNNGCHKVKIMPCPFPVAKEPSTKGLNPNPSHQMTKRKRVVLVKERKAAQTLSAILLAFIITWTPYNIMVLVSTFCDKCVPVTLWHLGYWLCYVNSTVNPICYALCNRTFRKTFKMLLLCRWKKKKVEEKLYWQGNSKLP

Oryctolagus cuniculus = species: Oryctolagus cuniculus; experiment: Intrinsic activity at muscarinic M1/M4 receptor in New Zealanda white rabbit vas deferens assessed as effect on isometric tissue contraction relative to control; assay type: tissue-based
How it was run: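 Vas deferens in solution with 10^-6 M yohimbine and 10^-8 M tripitramine at 30 °C, field-stimulated (0.1 ms, 2 Hz, 10-15 V). Contractions recorded isometrically after 1 h equilibration. A cumulative McN-A-343 reference curve was built, then cumulative curves to the test agonist. Responses are expressed as % of the control curve's maximum. Parallel reference-only tissues served as sensitivity checks.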

Cavia porcellus [8] = species: Cavia porcellus; experiment: Intrinsic activity at muscarinic M2 receptor in guinea pig atrium assessed as effect on inotropic activity relative to control; assay type: tissue-based; settings: Cardiac atrium
How it was run: (§2)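 Left atria in PSS at 30 °C, paced via platinum electrodes (1 ms, 1 Hz, 5-10 V). Inotropic force recorded isometrically after 2 h equilibration. A cumulative APE reference curve was obtained, then cumulative agonist curves. Responses are expressed as % of the control maximal response.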

[9] = Agonist activity at muscarinic M2 receptor in guinea pig atrium assessed as effect on inotropic activity; assay type: functional, Cavia porcellus, Cardiac atrium; how it was run: as §2
Cavia porcellus [10] = species: Cavia porcellus; experiment: Intrinsic activity at muscarinic M3 receptor in guinea pig ileum assessed as effect on tissue tension changes relative to control; assay type: tissue-based
How it was run: (§3)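 Ileum tension changes recorded isotonically after 30 min equilibration. APE curves were run at 30 min intervals; the first was discarded and the second was taken as control. Cumulative agonist curves followed, with responses expressed as % of the control maximum. Parallel reference-only tissues served as sensitivity checks.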

[11] = Agonist activity at muscarinic M3 receptor in guinea pig ileum assessed as effect on tissue tension changes; assay type: functional, Cavia porcellus; how it was run: as §3
[12] = Antagonist activity at muscarinic M1/M4 receptor in guinea pig lung assessed as effect on tissue contraction; assay type: functional, Cavia porcellus

Sequence of Muscarinic acetylcholine receptor M3 (P20309 whole entry): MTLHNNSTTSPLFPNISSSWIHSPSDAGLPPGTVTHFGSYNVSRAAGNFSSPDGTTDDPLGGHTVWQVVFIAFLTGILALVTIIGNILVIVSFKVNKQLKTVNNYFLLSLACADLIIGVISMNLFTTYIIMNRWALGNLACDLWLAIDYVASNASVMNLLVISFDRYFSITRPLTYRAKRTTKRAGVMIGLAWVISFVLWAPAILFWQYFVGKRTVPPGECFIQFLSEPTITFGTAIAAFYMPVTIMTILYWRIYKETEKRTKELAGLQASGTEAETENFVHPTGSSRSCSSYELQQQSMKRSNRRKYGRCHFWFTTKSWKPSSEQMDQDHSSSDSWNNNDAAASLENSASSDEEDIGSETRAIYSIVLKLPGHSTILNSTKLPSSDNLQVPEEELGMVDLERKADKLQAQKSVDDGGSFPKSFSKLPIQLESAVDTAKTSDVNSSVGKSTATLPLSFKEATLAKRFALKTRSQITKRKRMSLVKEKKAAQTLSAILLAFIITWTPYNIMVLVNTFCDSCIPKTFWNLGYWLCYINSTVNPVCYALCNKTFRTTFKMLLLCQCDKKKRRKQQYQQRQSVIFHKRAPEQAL

CN1CCC[C@H]1c1ccco1 showed an Intrinsic activity (Cavia porcellus [1]) of 0.33, a pD2 [2] of 6.72 and a Ki [3] of 43.7 µM. The Ki [4] was 30.9 µM, the Ki [5] was 52.5 µM and the Ki [6] was 56.2 µM. It also gave a Ki [7] of 63.1 µM, an Intrinsic activity (Oryctolagus cuniculus) of 0.3 and an Intrinsic activity (Cavia porcellus [8]) of 0.65. The pD2 [9] was 6.82, the Intrinsic activity (Cavia porcellus [10]) was 0.37 and the pD2 [11] was 5.83.

With c1coc([C@H]2CCCN2)c1 the Ki [3] was 46.8 µM, the Ki [4] was 77.6 µM and the Ki [5] was 25.1 µM. For the same molecule, the Ki [6] was 89.1 µM and the Ki [7] was 31.6 µM.

In the case of C[N+]1(C)CCCC1c1ccco1.[I-] (racemic), the pD2 [12] is reported as less than 5, the Ki [3] is reported as 5.25 µM and the Ki [4] is reported as 3.72 µM. For the same molecule, the Ki [5] was 2.75 µM, the Ki [6] was 6.46 µM and the Ki [7] was 3.16 µM. It also gave an Intrinsic activity (Oryctolagus cuniculus) of 0.26, an Intrinsic activity (Cavia porcellus [8]) of 0.38 and a pD2 [9] of 6.65. It also gave an Intrinsic activity (Cavia porcellus [10]) of 0.19 and a pD2 [11] of 5.65.

With Cc1ccc([C@H]2CCCN2)o1 the Intrinsic activity (Cavia porcellus [1]) was 0.32, the pD2 [2] was 5.45 and the Ki [3] was 14.5 µM. It also gave a Ki [4] of 3.24 µM, a Ki [5] of 12 µM and a Ki [6] of 29.5 µM. The Ki [7] was 15.8 µM, the Intrinsic activity (Oryctolagus cuniculus) was 1 and the A50 (Cavia porcellus [8]) was 1. The pD2 [9] was 6.71, the Intrinsic activity (Cavia porcellus [10]) was 1 and the pD2 [11] was 6.16.

c1coc([C@@H]2CCCN2)c1 gave a Ki [3] of 63.1 µM, a Ki [4] of 107 µM and a Ki [5] of 43.7 µM. The Ki [6] was 102 µM and the Ki [7] was 47.9 µM.

In the case of Cc1ccc(C2CCCN2)o1 (racemic), the pKb [12] is reported as 5.51, the Ki [3] is reported as 38 µM and the Ki [4] is reported as 4.27 µM. For the same molecule, the Ki [5] was 18.2 µM, the Ki [6] was 51.3 µM and the Ki [7] was 19.1 µM. The Intrinsic activity (Cavia porcellus [8]) was 1, the pD2 [9] was 6.66 and the Intrinsic activity (Cavia porcellus [10]) was 0.97. For the same molecule, the pD2 [11] was 5.57.

Cc1ccc(C2CCC[N+]2(C)C)o1.[I-] (racemic) gave a pKb [12] of less than 5, a Ki [3] of 7.41 µM and a Ki [4] of 1.91 µM. For the same molecule, the Ki [5] was 6.92 µM, the Ki [6] was 4.37 µM and the Ki [7] was 4.68 µM. For the same molecule, the Intrinsic activity (Cavia porcellus [8]) was 0.33, the pD2 [9] was 7.55 and the Intrinsic activity (Cavia porcellus [10]) was 0.28. For the same molecule, the pD2 [11] was 7.25.

Molecule C[N+]1(C)CCC[C@H]1c1ccco1.[I-] has a pKb [12] of less than 5, a Ki [3] of 30.9 µM and a Ki [4] of 7.41 µM. For the same molecule, the Ki [5] was 21.4 µM, the Ki [6] was 21.4 µM and the Ki [7] was 20.9 µM. For the same molecule, the Intrinsic activity (Oryctolagus cuniculus) was 0.21, the Intrinsic activity (Cavia porcellus [8]) was 0.3 and the pD2 [9] was 7.19. The Intrinsic activity (Cavia porcellus [10]) was 0.41 and the pD2 [11] was 5.77.

For C[N+](C)(C)CCOC(N)=O.[Cl-] [CARBACHOL], the Intrinsic activity (Cavia porcellus [1]) was 1, the Intrinsic activity (Cavia porcellus [8]) was 1 and the Intrinsic activity (Cavia porcellus [10]) was 1.
